Assays:
[1] = target: Serine/threonine-protein kinase PAK 2 (Homo sapiens) (UniProt Q13177); experiment: Inhibition of PAK2 at 10 uM by HotSpot assay
[2] = target: Tyrosine-protein kinase SYK (Homo sapiens) (UniProt P43405); experiment: Inhibition of SYK at 10 uM by HotSpot assay
[3] = target: Inhibitor of nuclear factor kappa-B kinase subunit beta (Homo sapiens) (UniProt O14920); experiment: Inhibition of IKK-beta at 10 uM by HotSpot assay
[4] = target: RAF proto-oncogene serine/threonine-protein kinase (Homo sapiens) (UniProt P04049); experiment: Inhibition of RAF1 at 10 uM by HotSpot assay
[5] = target: Tyrosine-protein kinase Lck (Homo sapiens) (UniProt P06239); experiment: Inhibition of LCK at 10 uM by HotSpot assay
[6] = target: Insulin-like growth factor 1 receptor (Homo sapiens) (UniProt P08069); experiment: Inhibition of IGF1R at 10 uM by HotSpot assay
[7] = target: Macrophage colony-stimulating factor 1 receptor (Homo sapiens) (UniProt P07333); experiment: Inhibition of FMS at 10 uM by HotSpot assay
[8] = target: Fibroblast growth factor receptor 1 (Homo sapiens) (UniProt P11362); experiment: Inhibition of FGFR1 at 10 uM by HotSpot assay
[9] = target: Platelet-derived growth factor receptor beta (Homo sapiens) (UniProt P09619); experiment: Inhibition of PDGFRbeta at 10 uM by HotSpot assay
[10] = target: Ribosomal protein S6 kinase beta-1 (Homo sapiens) (UniProt P23443); experiment: Inhibition of p70S6K1 at 10 uM by HotSpot assay
[11] = target: Vascular endothelial growth factor receptor 2 (Homo sapiens) (UniProt P35968); experiment: Inhibition of KDR at 10 uM by HotSpot assay
[12] = target: Inhibitor of nuclear factor kappa-B kinase subunit epsilon (Homo sapiens) (UniProt Q14164); experiment: Inhibition of IKKepsilon at 10 uM by HotSpot assay
[13] = target: Insulin receptor (Homo sapiens) (UniProt P06213); experiment: Inhibition of IR at 10 uM by HotSpot assay
[14] = target: Glycogen synthase kinase-3 beta (Homo sapiens) (UniProt P49841); experiment: Inhibition of GSK3-beta at 10 uM by HotSpot assay
[15] = target: Proto-oncogene tyrosine-protein kinase Src (Homo sapiens) (UniProt P12931); experiment: Inhibition of c-SRC at 10 uM by HotSpot assay
[16] = target: Serine/threonine-protein kinase PLK1 (Homo sapiens) (UniProt P53350); experiment: Inhibition of PLK1 at 10 uM by HotSpot assay
[17] = Growth inhibition of human RPMI8266 cells after 48 hrs by sulforhodamine B assay; format: functional
Outline: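 Cells grown in RPMI 1640 with 5% FBS and 2 mM L-glutamine, seeded at 5,000–40,000 cells/well according to doubling time. After 24 h, time-zero plates are TCA-fixed. Five concentrations (10-fold or ½log dilutions, DMSO stocks) are applied for 48 h at 37 °C, 5% CO₂. Cells are TCA-fixed, SRB-stained and read at 515 nm. IC₅₀ is taken from [(Ti−Tz)/(C−Tz)]×100 = 50.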

[18] = Cytotoxicity against human […] cells assessed as cell growth at 10 uM after 48 hrs by sulforhodamine B assay; format: functional; conditions: read-out: Activity
[19] = test system: HOP-92; experiment: Cytotoxicity against human HOP92 cells assessed as cell growth at 0.001 uM after 48 hrs by sulforhodamine B assay; format: functional; conditions: HOP-92, 48 h, read-out: Activity
[20] = test system: HCC 2998; experiment: Cytotoxicity against human HCC2998 cells assessed as cell growth at 10 uM after 48 hrs by sulforhodamine B assay; format: functional; conditions: HCC 2998, 48 h, read-out: Activity
[21] = test system: HL-60(TB); experiment: Cytotoxicity against human HL-60(TB) cells assessed as cell growth at 10 uM after 48 hrs by sulforhodamine B assay; format: functional; conditions: HL-60, 48 h, read-out: Activity
Outline: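 Five-concentration HL-60(TB) test in RPMI 1640 with 5% FBS and 2 mM L-glutamine. Cells are plated at 5,000–40,000/well and a TCA-fixed time-zero plate is read at drug addition after 24 h. Drug is dissolved in DMSO and given as five 10-fold or ½log dilutions for 48 h at 37 °C, 5% CO2. Settled cells are fixed with TCA, stained with SRB and read at 515 nm.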

[22] = test system: RXF 393; experiment: Cytotoxicity against human RXF393 cells assessed as cell growth at 0.01 uM after 48 hrs by sulforhodamine B assay; format: functional; conditions: RXF 393, 48 h, read-out: Activity
[23] = test system: SK-MEL-28; experiment: Cytotoxicity against human SK-MEL-28 cells assessed as cell growth at 100 nM after 48 hrs by sulforhodamine B assay; format: functional; conditions: SK-MEL-28, 48 h, read-out: Activity
[24] = Cytotoxicity against human RPMI8266 cells assessed as cell growth at 0.001 uM after 48 hrs by sulforhodamine B assay; format: functional; conditions: read-out: Activity
[25] = test system: HCC 2998; experiment: Cytotoxicity against human HCC2998 cells assessed as cell growth at 1 uM after 48 hrs by sulforhodamine B assay; format: functional; conditions: HCC 2998, 48 h, read-out: Activity
[26] = test system: SR; experiment: Cytotoxicity against human SR cells assessed as cell growth at 100 nM after 48 hrs by sulforhodamine B assay; format: functional; conditions: read-out: Activity
[27] = test system: RXF 393; experiment: Cytotoxicity against human RXF393 cells assessed as cell growth at 1 uM after 48 hrs by sulforhodamine B assay; format: functional; conditions: RXF 393, 48 h, read-out: Activity
[28] = test system: PC-3; experiment: Cytotoxicity against human PC3 cells assessed as cell growth at 0.001 uM after 48 hrs by sulforhodamine B assay; format: functional; conditions: PC-3, 48 h, read-out: Activity
[29] = test system: NCI-H226; experiment: Cytotoxicity against human NCI-H226 cells assessed as cell growth at 10 uM after 48 hrs by sulforhodamine B assay; format: functional; conditions: NCI-H226, 48 h, read-out: Activity
[30] = test system: HCC 2998; experiment: Cytotoxicity against human HCC2998 cells assessed as cell growth at 100 nM after 48 hrs by sulforhodamine B assay; format: functional; conditions: HCC 2998, 48 h, read-out: Activity
[31] = test system: HCC 2998; experiment: Cytotoxicity against human HCC2998 cells assessed as cell growth at 0.01 uM after 48 hrs by sulforhodamine B assay; format: functional; conditions: HCC 2998, 48 h, read-out: Activity
[32] = test system: SR; experiment: Cytotoxicity against human SR cells assessed as cell growth at 1 uM after 48 hrs by sulforhodamine B assay; format: functional; conditions: read-out: Activity
[33] = Cytotoxicity against human RPMI8266 cells assessed as cell growth at 100 nM after 48 hrs by sulforhodamine B assay; format: functional; conditions: read-out: Activity
[34] = test system: NCI-H226; experiment: Cytotoxicity against human NCI-H226 cells assessed as cell growth at 0.01 uM after 48 hrs by sulforhodamine B assay; format: functional; conditions: NCI-H226, 48 h, read-out: Activity
[35] = test system: PC-3; experiment: Growth inhibition of human PC3 cells after 48 hrs by sulforhodamine B assay; format: functional, cell-based
[36] = test system: PC-3; experiment: Cytotoxicity against human PC3 cells assessed as cell growth at 1 uM after 48 hrs by sulforhodamine B assay; format: functional; conditions: PC-3, 48 h, read-out: Activity
[37] = test system: SK-MEL-28; experiment: Cytotoxicity against human SK-MEL-28 cells assessed as cell growth at 10 uM after 48 hrs by sulforhodamine B assay; format: functional; conditions: SK-MEL-28, 48 h, read-out: Activity

Sequence of Insulin receptor (Homo sapiens) (P06213 28-758 limits assumed): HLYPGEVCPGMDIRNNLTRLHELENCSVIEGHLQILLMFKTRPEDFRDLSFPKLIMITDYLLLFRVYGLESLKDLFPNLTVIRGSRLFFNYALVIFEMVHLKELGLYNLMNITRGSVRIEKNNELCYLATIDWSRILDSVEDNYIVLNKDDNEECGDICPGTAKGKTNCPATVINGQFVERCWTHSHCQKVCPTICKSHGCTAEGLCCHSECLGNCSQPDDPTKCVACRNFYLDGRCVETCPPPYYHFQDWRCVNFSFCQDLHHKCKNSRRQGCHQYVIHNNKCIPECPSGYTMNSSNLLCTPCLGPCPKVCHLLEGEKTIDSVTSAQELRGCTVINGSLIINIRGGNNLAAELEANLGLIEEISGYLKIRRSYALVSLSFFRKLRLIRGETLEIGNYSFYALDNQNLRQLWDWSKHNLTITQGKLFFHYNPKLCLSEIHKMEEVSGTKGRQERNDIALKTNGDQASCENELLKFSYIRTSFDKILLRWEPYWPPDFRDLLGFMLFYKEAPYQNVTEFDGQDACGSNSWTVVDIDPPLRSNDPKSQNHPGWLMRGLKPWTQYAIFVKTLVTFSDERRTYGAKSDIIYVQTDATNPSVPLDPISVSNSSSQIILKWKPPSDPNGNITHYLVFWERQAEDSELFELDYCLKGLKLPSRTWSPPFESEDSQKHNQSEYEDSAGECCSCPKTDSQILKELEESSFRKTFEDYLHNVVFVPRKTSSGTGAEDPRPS
Sequence of Insulin receptor (Homo sapiens) (P06213 763-1382 limits assumed): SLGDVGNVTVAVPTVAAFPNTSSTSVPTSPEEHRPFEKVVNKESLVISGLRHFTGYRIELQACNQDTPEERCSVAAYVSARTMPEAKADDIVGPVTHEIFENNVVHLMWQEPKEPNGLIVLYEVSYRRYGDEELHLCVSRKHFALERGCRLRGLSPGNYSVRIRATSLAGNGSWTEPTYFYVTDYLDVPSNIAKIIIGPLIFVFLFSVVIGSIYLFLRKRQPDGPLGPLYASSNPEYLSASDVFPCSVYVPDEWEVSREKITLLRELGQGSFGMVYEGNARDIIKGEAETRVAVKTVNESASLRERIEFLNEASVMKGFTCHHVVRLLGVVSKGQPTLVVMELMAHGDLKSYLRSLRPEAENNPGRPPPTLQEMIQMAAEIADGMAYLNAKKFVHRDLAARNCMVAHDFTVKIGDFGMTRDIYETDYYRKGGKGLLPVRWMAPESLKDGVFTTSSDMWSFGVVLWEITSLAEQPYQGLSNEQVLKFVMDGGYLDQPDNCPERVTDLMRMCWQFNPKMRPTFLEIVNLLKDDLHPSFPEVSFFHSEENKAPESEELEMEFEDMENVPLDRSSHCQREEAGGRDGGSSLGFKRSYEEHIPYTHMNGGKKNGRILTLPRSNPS
Sequence of Serine/threonine-protein kinase PAK 2 (Homo sapiens) (Q13177 whole entry): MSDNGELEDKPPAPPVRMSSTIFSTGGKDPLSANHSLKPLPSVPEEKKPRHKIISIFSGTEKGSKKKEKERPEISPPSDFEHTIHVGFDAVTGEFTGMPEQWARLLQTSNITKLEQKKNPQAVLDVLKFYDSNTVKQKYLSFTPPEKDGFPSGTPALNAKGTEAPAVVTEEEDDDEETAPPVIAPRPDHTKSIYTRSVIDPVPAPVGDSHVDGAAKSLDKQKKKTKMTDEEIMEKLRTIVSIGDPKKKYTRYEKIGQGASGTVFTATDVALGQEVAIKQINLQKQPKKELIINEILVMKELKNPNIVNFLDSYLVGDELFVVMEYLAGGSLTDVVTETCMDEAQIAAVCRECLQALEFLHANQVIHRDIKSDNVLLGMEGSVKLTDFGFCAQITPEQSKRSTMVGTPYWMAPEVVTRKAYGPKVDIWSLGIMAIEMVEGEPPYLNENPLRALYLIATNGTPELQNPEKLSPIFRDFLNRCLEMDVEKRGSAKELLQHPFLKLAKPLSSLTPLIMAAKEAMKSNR
Sequence of Vascular endothelial growth factor receptor 2 (Homo sapiens) (P35968 whole entry): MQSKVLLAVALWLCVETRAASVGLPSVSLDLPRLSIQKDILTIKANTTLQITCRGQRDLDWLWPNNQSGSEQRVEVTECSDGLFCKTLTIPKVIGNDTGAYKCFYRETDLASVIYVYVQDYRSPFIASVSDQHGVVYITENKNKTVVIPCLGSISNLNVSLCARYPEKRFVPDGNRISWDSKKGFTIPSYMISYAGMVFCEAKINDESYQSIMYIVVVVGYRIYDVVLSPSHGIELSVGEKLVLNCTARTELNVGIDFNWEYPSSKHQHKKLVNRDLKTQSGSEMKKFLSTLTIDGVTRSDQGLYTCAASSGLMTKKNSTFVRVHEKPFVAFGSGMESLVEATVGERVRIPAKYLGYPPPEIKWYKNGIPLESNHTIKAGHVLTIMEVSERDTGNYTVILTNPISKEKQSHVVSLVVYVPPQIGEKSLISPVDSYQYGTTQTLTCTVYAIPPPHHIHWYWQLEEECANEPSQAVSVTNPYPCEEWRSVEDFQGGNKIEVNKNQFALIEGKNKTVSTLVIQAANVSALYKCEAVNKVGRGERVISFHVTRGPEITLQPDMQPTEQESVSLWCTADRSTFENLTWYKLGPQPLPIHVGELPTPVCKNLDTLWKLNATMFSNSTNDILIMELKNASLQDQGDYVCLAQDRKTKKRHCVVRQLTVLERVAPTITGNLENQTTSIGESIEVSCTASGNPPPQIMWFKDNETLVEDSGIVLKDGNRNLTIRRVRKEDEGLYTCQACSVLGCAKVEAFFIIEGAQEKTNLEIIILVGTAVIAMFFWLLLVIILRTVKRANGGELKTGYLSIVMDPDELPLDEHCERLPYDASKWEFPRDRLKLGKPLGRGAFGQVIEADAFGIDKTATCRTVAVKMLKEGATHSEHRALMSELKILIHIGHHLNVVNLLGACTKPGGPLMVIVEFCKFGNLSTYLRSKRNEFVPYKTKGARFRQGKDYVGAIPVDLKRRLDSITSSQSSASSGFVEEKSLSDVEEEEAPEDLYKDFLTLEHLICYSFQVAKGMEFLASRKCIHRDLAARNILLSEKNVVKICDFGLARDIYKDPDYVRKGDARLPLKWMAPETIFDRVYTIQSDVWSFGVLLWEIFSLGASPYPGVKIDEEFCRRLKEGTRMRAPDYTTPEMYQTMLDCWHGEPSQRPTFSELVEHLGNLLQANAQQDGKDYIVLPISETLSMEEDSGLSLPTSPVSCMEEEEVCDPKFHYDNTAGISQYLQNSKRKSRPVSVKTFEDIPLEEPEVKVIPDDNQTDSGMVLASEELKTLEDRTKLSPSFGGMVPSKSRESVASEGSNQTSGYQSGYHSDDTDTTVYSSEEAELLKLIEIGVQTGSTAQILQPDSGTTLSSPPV
Sequence of Insulin-like growth factor 1 receptor (Homo sapiens) (P08069 31-736 limits assumed): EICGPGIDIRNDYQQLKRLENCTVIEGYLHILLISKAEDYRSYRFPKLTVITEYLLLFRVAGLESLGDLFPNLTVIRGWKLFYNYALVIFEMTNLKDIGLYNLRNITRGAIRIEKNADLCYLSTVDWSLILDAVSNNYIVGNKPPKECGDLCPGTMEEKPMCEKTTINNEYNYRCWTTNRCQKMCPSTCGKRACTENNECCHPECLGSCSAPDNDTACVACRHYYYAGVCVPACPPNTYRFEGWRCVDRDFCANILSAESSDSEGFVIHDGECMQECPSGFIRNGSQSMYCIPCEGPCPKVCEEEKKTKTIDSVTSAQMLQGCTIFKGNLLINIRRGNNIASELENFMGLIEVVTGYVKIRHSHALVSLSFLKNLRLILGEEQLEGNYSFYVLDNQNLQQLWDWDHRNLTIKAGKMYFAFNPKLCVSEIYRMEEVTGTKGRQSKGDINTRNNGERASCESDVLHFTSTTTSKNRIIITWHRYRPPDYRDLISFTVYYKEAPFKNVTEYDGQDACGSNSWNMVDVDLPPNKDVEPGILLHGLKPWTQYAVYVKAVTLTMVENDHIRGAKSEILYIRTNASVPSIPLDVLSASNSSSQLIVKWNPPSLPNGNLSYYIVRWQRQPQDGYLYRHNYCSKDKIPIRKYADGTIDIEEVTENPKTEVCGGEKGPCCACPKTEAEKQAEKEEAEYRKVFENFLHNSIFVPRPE
Sequence of Insulin-like growth factor 1 receptor (Homo sapiens) (P08069 741-1367 limits assumed): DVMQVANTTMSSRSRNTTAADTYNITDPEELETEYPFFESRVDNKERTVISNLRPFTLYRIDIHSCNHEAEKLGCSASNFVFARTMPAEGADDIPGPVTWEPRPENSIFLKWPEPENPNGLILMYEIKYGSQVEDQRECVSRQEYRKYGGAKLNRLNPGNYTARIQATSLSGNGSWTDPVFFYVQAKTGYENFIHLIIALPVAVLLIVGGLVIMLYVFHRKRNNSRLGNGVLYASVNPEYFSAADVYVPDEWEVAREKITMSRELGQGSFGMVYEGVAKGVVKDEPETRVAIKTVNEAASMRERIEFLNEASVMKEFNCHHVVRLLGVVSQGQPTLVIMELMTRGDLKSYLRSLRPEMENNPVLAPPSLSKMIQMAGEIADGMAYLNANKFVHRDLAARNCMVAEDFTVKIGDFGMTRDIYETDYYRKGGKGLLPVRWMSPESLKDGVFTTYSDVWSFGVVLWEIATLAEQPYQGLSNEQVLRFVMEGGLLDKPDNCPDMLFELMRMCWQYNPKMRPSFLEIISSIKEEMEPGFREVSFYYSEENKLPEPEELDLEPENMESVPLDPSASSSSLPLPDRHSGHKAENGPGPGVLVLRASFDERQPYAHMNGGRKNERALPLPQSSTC
Sequence of Glycogen synthase kinase-3 beta (Homo sapiens) (P49841 whole entry, looked up): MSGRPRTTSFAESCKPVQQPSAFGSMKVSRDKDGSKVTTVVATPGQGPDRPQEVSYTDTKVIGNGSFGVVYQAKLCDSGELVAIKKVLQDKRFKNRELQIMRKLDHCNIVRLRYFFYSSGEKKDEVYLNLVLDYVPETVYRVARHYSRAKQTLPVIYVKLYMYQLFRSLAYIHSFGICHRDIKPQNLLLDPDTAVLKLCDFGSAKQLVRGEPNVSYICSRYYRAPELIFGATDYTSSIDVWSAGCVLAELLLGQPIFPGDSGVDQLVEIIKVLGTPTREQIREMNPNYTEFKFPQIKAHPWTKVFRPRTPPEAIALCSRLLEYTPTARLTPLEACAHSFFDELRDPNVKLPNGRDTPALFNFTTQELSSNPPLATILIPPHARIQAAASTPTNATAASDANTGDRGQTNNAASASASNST

CC(=O)Nc1cccc(-c2ccc(-c3ccnc(NC(=O)Nc4cc(C(F)(F)F)cc(C(F)(F)F)c4)n3)cn2)c1.Cl
inhibition [1]: < 50% | inhibition [2]: < 50% | inhibition [3]: < 50% | inhibition [4]: < 50% | inhibition [5]: 70% | inhibition [6]: < 50% | inhibition [7]: < 50% | inhibition [8]: < 50% | inhibition [9]: < 50% | inhibition [10]: < 50% | inhibition [11]: 50% | inhibition [12]: < 50% | inhibition [13]: < 50% | inhibition [14]: < 50% | inhibition [15]: 60% | inhibition [16]: < 50%

CC(=O)c1ccccc1-c1ccc(-c2ccnc(NC(=O)Nc3cc(N4CCOCC4)cc(C(F)(F)F)c3)n2)cn1
GI50 [17]: > 100 µM | TGI [17]: > 100 µM | CC50 ([17]; read-out: LC50 (the source's name)): > 100 µM | growth at 10 µM [18]: 89% | growth at 0.001 µM [19]: 88% | growth at 10 µM [20]: 135% | growth at 10 µM [21]: 107% | growth at 0.01 µM [22]: 108% | growth at 0.1 µM [23]: 92% | growth at 0.001 µM [24]: 101% | growth at 1 µM [25]: 114% | growth at 0.1 µM [26]: 74% | growth at 1 µM [27]: -52% | growth at 0.001 µM [28]: 101% | growth at 10 µM [29]: 71% | growth at 0.1 µM [30]: 117% | growth at 0.01 µM [31]: 113% | growth at 1 µM [32]: 78% | growth at 0.1 µM [33]: 79% | growth at 0.01 µM [34]: 108% | GI50 ([35]; Homo sapiens, PC-3, 48 h): > 100 µM | IC50 ([35]; pc-3): Not Active | growth at 1 µM [36]: 78% | growth at 10 µM [37]: 93%

Reference: ChEMBL document CHEMBL1165943, “Design and synthesis of new anticancer pyrimidines with multiple-kinase inhibitory effect” (Bioorg Med Chem, 2010)
